These results are taken from ChEMBL document CHEMBL4118248, “Small Molecule Proprotein Convertase Subtilisin/Kexin Type 9 (PCSK9) Inhibitors: Hit to Lead Optimization of Systemic Agents” (J Med Chem, 2018).

Series [1] has as its target 80S Ribosome. Put plainly: Binding affinity to 80S ribosome in human HuH7 cells assessed as inhibition of PCSK9 mRNA translation after overnight incubation by ELISA. The class given is cell-based. The following applies: huh-7. The method in brief:
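Huh7 cells kept in high-glucose DMEM, 10% BSA-free FBS, 2 mM L-glutamine, pen/strep at 37 °C, 5% CO2. Plated 7,500/well with compound or vehicle and incubated overnight (16-20 h). Secreted PCSK9 in the medium read by AlphaLISA: two antibodies to different mature-PCSK9 epitopes, biotinylated antibody 3 nM final, acceptor beads 10 µg/mL, 0.5 h rt; streptavidin donor beads 40 µg/mL, 1 h rt.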
Background: In an ELISA, binding on a coated surface is turned into a signal by an enzyme label.

Series [2] in a line: Intrinsic clearance in rat liver microsomes. Conditions: read-out: CLH. Type of series: ADME, microsome. On the technique in general: Liver microsomes are vesicles of endoplasmic reticulum, rich in cytochrome P450 enzymes.
Series [3] deals with 80S Ribosome. Put plainly: Binding affinity to 80S ribosome in human HuH7 cells harboring pCMV-truncated human PCSK9 (1 to 152 residues)-proLuc assessed as inhibition of PCSK9 mRNA translation after overnight incubation by luciferase reporter gene assay. The class given is cell-based. The following applies: huh-7. In a few lines:
(§1)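 Huh7 cells stably carry human PCSK9 prodomain (aa 1-152) fused to firefly luciferase (aa 2-550) in pcDNA3.1, kept under 900 µg/mL Geneticin. Plated 10,000/well in phenol red-free DMEM/10% FBS and left 4 h, then compound added (top final 20 µM, 0.5% DMSO). Incubated overnight at 37 °C, luminescence read with SteadyGlo.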
On the technique in general: Reporter assays use an easily measured gene product as a stand-in for the process of interest.

A short description of series [4]: Lipophilicity, log D of the compound by shake flask method. The class given is physicochemical. The following applies: octanol/water. In a few lines: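 LogD measured by the shake-flask method.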
In series [5] the target is Voltage-gated inwardly rectifying potassium channel KCNH2 (Homo sapiens, UniProt Q12809). Description: Inhibition of dofetilide binding to human ERG by fluorescence polarization assay.
The next series deals with Bone marrow cell. Description: Cytotoxicity against rat bone marrow cells assessed as reduction in cell viability after 72 hrs by CellTiter-Glo assay. The class given is cell-based.
The nature of series [6]: Intrinsic clearance in human liver microsomes. The class given is ADME, microsome. The following applies: read-out: CLH.
Series [7] relates to Rattus norvegicus. Put plainly: Toxicity in Crl:CD(SD) rat assessed as single cell necrosis in crypt cells in ileum at 50 mg/kg/day, po daily via gavage for 14 days measured on day 15 post last dose. The following applies: in vivo, 336 h. The class given is organism-based.
Series [8] relates to Rattus norvegicus. Description: Toxicity in Crl:CD(SD) rat assessed as discolored/mottled liver at 50 mg/kg/day, po daily via gavage for 14 days measured on day 15 post last dose. The class given is organism-based. The following applies: in vivo, 336 h. The method in brief:
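Male rats, 5 per group, given vehicle or compound at 50 mg/kg/day by oral gavage for 14 days. Mortality, clinical signs and hematology monitored throughout. Necropsy on day 15 with microscopy of bone marrow, ileum, duodenum, jejunum and liver. Toxicokinetics at 1, 3, 6 and 24 h post-dose on day 14.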

In series [9] the target is T1, 80S Ribosome (Homo sapiens) (UniProt P08865+P42677+P62753+P15880+P23396+P61247+P62701+P22090+P46782+P62081+P62241+P46781+P46783+P62280+P25398+P62277+P62263+P62841+P62244+P62249+P08708+P62269+P39019+P60866+P63220+P62266+P62847+P62851+P62854+P62979+P62857+P62273+P62861+P39023+P36578+P46777+Q02878+P18124+P62424+P62917+P32969+P27635+P62906+P62913+P30050+P26373+P40429+P50914+P61313+P18621+Q07020+Q02543+P84098+P46778+P35268+P62829+P62750+P83731+P61254+P61353+P46776+P46779+P47914+P62888+P62899+P62910+P49207+P42766+P18077+Q9Y3U8+P83881+P61927+P61513+P63173+P62891+P62945+P05388+P05386). Description: Binding affinity to 80S ribosome in human HuH7 cells harboring pCMV-truncated human PCSK9 (1 to 152 residues)-proLuc assessed as inhibition of PCSK9 mRNA translation at 20 uM after overnight incubation by luciferase reporter gene assay relative to control. The class given is cell-based. The following applies: Huh-7. In a few lines:
as §1

Series [10] concerns the target T1, 80S Ribosome (Homo sapiens). Description: Binding affinity to 80S ribosome in human HuH7 cells assessed as inhibition of PCSK9 mRNA translation at 20 uM after overnight incubation by ELISA relative to control. The class given is cell-based. Conditions: Huh-7.

Sequence of Voltage-gated inwardly rectifying potassium channel KCNH2 (Q12809 whole entry): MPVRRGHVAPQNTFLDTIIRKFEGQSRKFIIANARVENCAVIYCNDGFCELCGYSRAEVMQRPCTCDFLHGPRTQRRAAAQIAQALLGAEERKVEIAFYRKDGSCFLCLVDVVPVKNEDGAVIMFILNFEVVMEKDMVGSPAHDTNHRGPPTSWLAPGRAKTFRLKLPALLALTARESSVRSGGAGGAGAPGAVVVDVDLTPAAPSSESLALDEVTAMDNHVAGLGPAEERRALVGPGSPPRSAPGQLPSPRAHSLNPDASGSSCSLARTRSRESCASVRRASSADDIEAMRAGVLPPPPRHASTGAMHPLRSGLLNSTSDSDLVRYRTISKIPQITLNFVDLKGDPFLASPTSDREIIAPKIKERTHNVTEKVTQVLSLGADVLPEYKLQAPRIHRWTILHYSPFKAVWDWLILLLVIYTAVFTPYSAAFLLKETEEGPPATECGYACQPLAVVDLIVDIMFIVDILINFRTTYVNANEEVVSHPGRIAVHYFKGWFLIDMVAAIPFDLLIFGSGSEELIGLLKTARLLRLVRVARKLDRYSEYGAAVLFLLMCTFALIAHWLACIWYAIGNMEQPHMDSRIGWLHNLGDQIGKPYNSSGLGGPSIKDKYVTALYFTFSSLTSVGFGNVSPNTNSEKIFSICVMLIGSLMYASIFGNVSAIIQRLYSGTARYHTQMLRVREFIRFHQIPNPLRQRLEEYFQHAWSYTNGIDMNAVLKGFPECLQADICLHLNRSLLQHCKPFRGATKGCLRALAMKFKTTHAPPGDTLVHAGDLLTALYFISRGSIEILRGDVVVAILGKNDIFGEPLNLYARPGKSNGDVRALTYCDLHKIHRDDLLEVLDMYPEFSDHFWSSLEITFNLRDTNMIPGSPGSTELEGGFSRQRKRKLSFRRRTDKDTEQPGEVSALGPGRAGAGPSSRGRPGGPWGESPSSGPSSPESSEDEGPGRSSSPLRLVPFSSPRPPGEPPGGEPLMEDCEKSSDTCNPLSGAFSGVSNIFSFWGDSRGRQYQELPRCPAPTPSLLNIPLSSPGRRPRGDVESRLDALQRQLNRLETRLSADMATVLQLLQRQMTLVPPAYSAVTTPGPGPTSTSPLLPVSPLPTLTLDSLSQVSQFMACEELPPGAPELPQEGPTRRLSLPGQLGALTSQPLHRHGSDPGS

`O=C(c1ccc(-c2cnccn2)cc1)N(c1nccc2ccccc12)[C@@H]1CCCNC1`: the figures for the IC50 at 80S Ribosome [1], on 80S Ribosome [3] and with Bone marrow cell were 9.32 µM, 4.3 µM and more than 20 µM, respectively. Also, the results for the microsomal CLint in series [2] and in series [6] were 123 µL/min/mg and 11 µL/min/mg, respectively. In addition, the logD (as a rule, the decadic logarithm of the distribution of all forms, ionised or not, between an organic phase and buffer at a given pH) in [4] turned out to be 0.7. In series [5], the Ki (usually a dissociation constant, usually derived from enzyme kinetics or from competition with a known ligand) is more than 40 µM.
As to `CNc1cncc(-c2ccc(C(=O)N(c3ncccc3Cl)[C@@H]3CCCNC3)cc2)n1`, the IC50 (in general, the midpoint of a concentration-inhibition curve) on 80S Ribosome [1] amounted to 3.08 µM; with Bone marrow cell it was 19.6 µM. Besides, in series [4], the logD amounted to 1.07. In series [5], this molecule showed a Ki of 38.4 µM. Besides, in [6], the microsomal CLint was found to be 8.7 µL/min/mg.
Turning to `O=C(c1ccc(-n2nnc3cccnc32)nc1)N(c1ncccc1Cl)[C@@H]1CCCNC1`, the IC50 at 80S Ribosome [1] amounted to 9.24 µM; on 80S Ribosome [3], 4.1 µM. Besides, the microsomal CLint in [2] is 14.7 µL/min/mg; in [6], less than 8 µL/min/mg. Moreover, the logD in series [4] was 0.1. In series [5], this molecule registered a Ki of 12.7 µM.
As to `O=C(c1ccc(-n2nnc3cccnc32)cn1)N(c1ncccc1Cl)[C@@H]1CCCNC1`, the IC50 at 80S Ribosome [1] is 1.44 µM; on 80S Ribosome [3] it was 0.71 µM; in the series with Bone marrow cell, more than 12.7 µM. The values for the microsomal CLint in series [2] and in series [6] were 15.3 µL/min/mg and less than 8 µL/min/mg, respectively. Besides, the Activity result was “Non-Toxic” in the series on Rattus norvegicus [7] and “Toxic” in the series on Rattus norvegicus [8]. In addition, the logD in series [4] is 0.3. In addition, the Ki in [5] was determined as 28.8 µM.
Consider `O=C(c1ccc(-n2nnc3cccnc32)cc1)N(c1ncccc1Cl)[C@H]1CCCNC1`, for which the inhibition (as a rule, the share of the control response that was lost under treatment) in series [9] is 61%; in [10] it was 24%. In addition, the Activity entry with Rattus norvegicus [7] was “Non-Toxic”; in the series on Rattus norvegicus [8] it was “Toxic”. For the same molecule, the IC50 with Bone marrow cell was more than 20 µM.
With `Cn1cc(-c2ccc(C(=O)N(c3nccc4ccccc34)[C@@H]3CCCNC3)cc2)cn1`, the IC50 at 80S Ribosome [1] came out at 2.38 µM; at 80S Ribosome [3], 1.06 µM; in the series with Bone marrow cell, 2.9 µM. In series [4], this molecule had a logD of 0.9. The same molecule registered a Ki in series [5] of 16 µM. For the same molecule, in series [6], the microsomal CLint came out at 13.3 µL/min/mg.
`O=C(c1ccc(-n2nnc3cccnc32)cc1)N(c1nccc2ccccc12)[C@@H]1CCCNC1`: the figures for the IC50 on 80S Ribosome [1] and at 80S Ribosome [3] were 0.9 µM and 0.39 µM, respectively. For the same molecule, in series [4], the logD worked out at 1.4. This molecule yielded a Ki in series [5] of 15.8 µM. The microsomal CLint in series [6] is 21.8 µL/min/mg.
In the case of `O=C(c1ccc(-c2ccccc2)cc1)N(c1nccc2ccccc12)[C@@H]1CCCNC1`, the values for the microsomal CLint in series [2] and in [6] were 57.7 µL/min/mg and 10.7 µL/min/mg, respectively. Moreover, the inhibition turned out to be 54% in [9] and 39% in series [10]. Further, the pH-dependent lipophilicity (logD) in series [4] amounted to 2.5. Moreover, in series [5], the affinity corresponds to a Ki of 2.2 µM.
For the molecule `O=C(c1ccc(-c2cnn3cccnc23)cc1)N(c1nccc2ccccc12)[C@@H]1CCCNC1`, the IC50 on 80S Ribosome [1] is 1.29 µM; at 80S Ribosome [3], 0.69 µM; in the series with Bone marrow cell it was 1.4 µM. The microsomal CLint in series [2] worked out at 31.2 µL/min/mg; in series [6], 14.5 µL/min/mg. In series [4], this molecule gave a logD of 1.1. Further, the affinity in [5], expressed as Ki, was 5.4 µM.
